The values below come from PubChem BioAssay AID540246 (Broad Institute, 2011).

Calls of active or inactive are those of the source.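 The calls were made as follows: active = IC50 no more than ten times the top valid dose, with luminescence dropping as cells die; inconclusive = flat curve losing 30 to 70% of signal, or poor fit; inactive = the rest, including signal rises.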

The subject of one assay is ldlA[mSR-BI] CHO cells viability, CellTiter-Glo ATP, 3 h. Nature of the assay: cytotoxicity in ldlA[mSR-BI] cells, dose response, cytotoxicity control for SR-BI HDL uptake inhibitor project, cell-based, CellTiter-Glo, 3 h, dry powder (AID 540246).
Settings: not given
Summed up: (§1)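 material = ldlA[mSR-BI] cells, viability (cytotoxicity counter-screen) | evaluation = IC50 for loss of cell viability fitted from dose series | times = 3 h compound exposure of cells at 37 °C | detection = luminescence from Cell Titer Glo luciferase reagent sensing cellular ATP | dosing = 8-point compound dose series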
Consider `CCOC(=O)Nc1cccc(NC(=O)c2cc(OC)cc(OC)c2)c1`, for which the IC50 is > 35 µM (inactive).

With `O=C(Nc1cc(Cl)ccc1Cl)c1cc(Cl)ccc1NS(=O)(=O)c1ccc(Cl)c([N+](=O)[O-])c1`, the IC50 was > 35 µM (inactive).

For `C[C@H]1CN([C@@H](C)CO)C(=O)c2cccc(NC(=O)Nc3ccc(F)cc3)c2O[C@@H]1CN(C)Cc1ccc(Cl)c(Cl)c1`, the IC50 is 48.1 µM.

Turning to `COc1ccc(-c2nnn(CC(=O)N(C3CCCCC3)C(C)C(=O)NC3CCCC3)n2)cc1OC` (centres undefined), the IC50 was > 35 µM (inactive).

Regarding `CCOc1ccccc1/C=C/c1onc(C)c1S(=O)(=O)N1CCC(C(=O)NC(C)(C)C)CC1`, the IC50 was > 35 µM (inactive).

With `Cc1ccc2oc(-c3cccc(NC(=O)c4cc(-n5cnnc5)ccc4Cl)c3)nc2c1`, the 50% inhibitory concentration (IC50) was 31.7 µM.

`O=C(Nc1ccc(-c2nc3ccc(NC(=O)c4ccccc4)cc3[nH]2)cc1)c1ccccc1`: the IC50 is 37.8 µM.

As to `Cc1cc(C(=O)C(C)OC(=O)C2=NNC(=O)CC2)c(C)n1-c1ccc(OC(F)F)cc1` (centres undefined), the IC50 was > 35 µM (inactive).

Test system in the next assay: not listed separately
The assay is described as above. Conditions: ldlA[mSR-BI] CHO cells viability, CellTiter-Glo ATP, 3 h; at 30 µM (top of the series). Summed up: as §1
As to `C[C@H]1CN([C@@H](C)CO)C(=O)c2cc(NC(=O)Cc3cn(C)c4ccccc34)ccc2O[C@H]1CN(C)S(=O)(=O)c1ccc(F)cc1`, the activity change, negative = cytotoxicity is -3.79% (inactive).

The same assay, now with this note: ldlA[mSR-BI] CHO cells viability, CellTiter-Glo ATP, 3 h; at 35 µM (top of the series).
On to `C[C@H](CO)N1C[C@H](C)[C@H](CN(C)S(=O)(=O)c2ccc(F)cc2)Oc2ccc(NC(=O)Cc3ccccc3)cc2C1=O`, for which the activity change, negative = cytotoxicity is 2.52% (inactive).

Take `C[C@H]1CN([C@@H](C)CO)C(=O)c2cccc(NS(C)(=O)=O)c2O[C@@H]1CN(C)Cc1ccc(Cl)c(Cl)c1`: the activity change, negative = cytotoxicity was 7.9% (inactive).

In the case of `COC(=O)c1cn(C(=O)c2cccc3ccccc23)c2ccccc12`, the activity change, negative = cytotoxicity was -9.72% (inactive).

`CC(OC(=O)c1cccc(NS(C)(=O)=O)c1)C(=O)Nc1ccc(N2CCOCC2)cc1` (centres undefined): the activity change, negative = cytotoxicity is -2.45% (inactive).

On to `O=C(Nc1ccc(-c2nc3cc(NC(=O)c4ccccc4Cl)ccc3o2)cc1)c1ccccc1Cl`, for which the activity change, negative = cytotoxicity was 15.2% (inactive).

As to `CCn1c(COc2c(C)cccc2C)nnc1SCC(=O)N1CCN(c2ccccc2)CC1`, the activity change, negative = cytotoxicity is -2.44% (inactive).

For `C[C@H]1CN([C@@H](C)CO)C(=O)c2cc(NC(=O)Cc3cn(C)c4ccccc34)ccc2O[C@@H]1CN(C)S(=O)(=O)c1ccc(F)cc1`, the activity change, negative = cytotoxicity is 6.2% (inactive).

As for `Cc1cc(C)c2c(c1)NC(c1cc3c(cc1Br)OCO3)C1CC=CC21` (centres undefined), the activity change, negative = cytotoxicity is -1.84% (inactive).

In the case of `CNC[C@@H]1Oc2ccc(NC(=O)Cc3cn(C)c4ccccc34)cc2C(=O)N([C@H](C)CO)C[C@H]1C`, the activity change, negative = cytotoxicity was -2.77% (inactive).

Regarding `CC(C)OCCCNC(=O)c1ccc(C2SCC(=O)N2Cc2ccco2)cc1` (centres undefined), the activity change, negative = cytotoxicity is 0.099% (inactive).

Turning to `CC(C)NC(=O)Nc1cccc2c1O[C@H](CN(C)Cc1ccc(Cl)c(Cl)c1)[C@@H](C)CN([C@@H](C)CO)C2=O`, the activity change, negative = cytotoxicity was 3.16% (inactive).

Turning to `CCc1sc(N2C(=O)C3C4CCC(C4=C(C)C)C3C2=O)nc1-c1ccccc1` (centres undefined), the activity change, negative = cytotoxicity is 3.35% (inactive).

As to `CCOC(=O)N1CCC(NC(=O)c2ccc3c(c2)N(Cc2ccc(F)cc2)CCS3)CC1`, the activity change, negative = cytotoxicity was -2.37% (inactive).

For the compound `Nc1ccc(C(=O)Nc2ccc(-c3nc4ccc(NC(=O)c5ccc(N)cc5)cc4[nH]3)cc2)cc1`, the activity change, negative = cytotoxicity was 11.1% (inactive).

On to `COc1ccc([C@H]2CC(=O)C=C(c3cccc4c3sc3ccccc34)C2)cc1OC`, for which the activity change, negative = cytotoxicity is 3.09% (inactive).

For `COc1ccc(OC)c(CCNC(=O)c2ccc3c(c2)N(Cc2ccc(F)cc2)CCS3)c1`, the activity change, negative = cytotoxicity is -8.19% (inactive).

As to `COc1cccc(-c2csc(N3CCN(C(=S)Nc4cccc(Cl)c4)CC3)n2)c1`, the activity change, negative = cytotoxicity is -1.79% (inactive).

`Cc1cc(C)n(CC(=O)NC2CCCc3c2cnn3-c2ccc(C)c(C)c2)n1` (centres undefined): the activity change, negative = cytotoxicity is 0.308% (inactive).

Take `C[C@H](CO)N1C[C@H](C)[C@H](CN(C)S(=O)(=O)c2ccc(F)cc2)Oc2ccc(NS(C)(=O)=O)cc2C1=O`: the activity change, negative = cytotoxicity is -0.83% (inactive).

For the compound `Cc1cc(SC(C)C(=O)Nc2ncc(Cl)cc2Cl)nc2ccccc12` (centres undefined), the activity change, negative = cytotoxicity is -7.81% (inactive).

For the compound `C[C@H]1CN([C@@H](C)CO)C(=O)c2cc(NC(=O)Nc3ccccc3)ccc2O[C@@H]1CN(C)Cc1ccc(Cl)c(Cl)c1`, the activity change, negative = cytotoxicity is -3.65% (inactive).

On to `O=C(Nc1ccc(-c2nc3ccc(NC(=O)c4ccc(Cl)cc4)cc3[nH]2)cc1)c1ccc(Cl)cc1`, for which the activity change, negative = cytotoxicity is 5.01% (inactive).

Turning to `C[C@@H]1CN([C@H](C)CO)C(=O)Cc2cc(NC(=O)Cc3cn(C)c4ccccc34)ccc2O[C@H]1CN(C)S(=O)(=O)c1ccc(F)cc1`, the activity change, negative = cytotoxicity was -1% (inactive).

`C[C@H]1CN([C@@H](C)CO)C(=O)c2cccc(N(C)C)c2O[C@@H]1CN(C)Cc1ccc(Cl)c(Cl)c1`: the activity change, negative = cytotoxicity is -9.85% (inactive).

On to `C[C@@H]1CN([C@H](C)CO)C(=O)c2cc(NC(=O)Cc3cn(C)c4ccccc34)ccc2O[C@H]1CN(C)S(=O)(=O)c1ccc(F)cc1`, for which the activity change, negative = cytotoxicity is 3.35% (inactive).

Take `CCC(=O)N1CCc2cc(-c3csc(NC(=O)c4ccco4)n3)ccc21`: the activity change, negative = cytotoxicity was -3.84% (inactive).

Take `N#Cc1sc2nc(C3CC3)cc(-c3ccc(Cl)cc3)c2c1N`: the activity change, negative = cytotoxicity is -2.17% (inactive).

For the compound `O=C(Nc1cc(Cl)ccc1Cl)c1cc(Br)ccc1NS(=O)(=O)c1ccc(Cl)c([N+](=O)[O-])c1`, the activity change, negative = cytotoxicity is -7.81% (inactive).

On to `CC(C)(C)NC(=O)N1CCN(c2ncccc2C(F)(F)F)CC1`, for which the activity change, negative = cytotoxicity was 5.12% (inactive).

With `O=C(Nc1ccc(-c2nc3cc(NC(=O)c4ccc(NC(=O)c5cccc6ccccc56)cc4)ccc3[nH]2)cc1)c1ccc(NC(=O)c2cccc3ccccc23)cc1`, the activity change, negative = cytotoxicity is -0.376% (inactive).

For the compound `C[C@H](CO)N1C[C@H](C)[C@H](CN(C)S(=O)(=O)c2ccc(F)cc2)Oc2ccc(NC(=O)CCC(F)(F)F)cc2C1=O`, the activity change, negative = cytotoxicity is 0.245% (inactive).

For `O=C(Nc1ccc(-c2nc3ccc(NC(=O)c4ccccc4[N+](=O)[O-])cc3[nH]2)cc1)c1ccccc1[N+](=O)[O-]`, the activity change, negative = cytotoxicity was 6.25% (inactive).

`C[C@H](CO)N1C[C@H](C)[C@H](CN(C)S(=O)(=O)c2ccc(F)cc2)Oc2ccc(NC(=O)Cc3cn(C)c4ccccc34)cc2C1=O`: the activity change, negative = cytotoxicity is -7.27% (inactive).

Regarding `O=C(Nc1ccc(-c2nc3cc(NC(=O)c4ccccc4[N+](=O)[O-])ccc3o2)cc1)c1ccccc1[N+](=O)[O-]`, the activity change, negative = cytotoxicity was 9.71% (inactive).

For the compound `C[C@@H]1CN([C@H](C)CO)C(=O)c2cc(NC(=O)Cc3cn(C)c4ccccc34)ccc2O[C@H]1CN(C)S(C)(=O)=O`, the activity change, negative = cytotoxicity is 0.836% (inactive).

As to `O=C(Nc1cc(C(F)(F)F)ccc1Cl)c1ccccc1NS(=O)(=O)c1ccc(Cl)cc1`, the activity change, negative = cytotoxicity is 4.37% (inactive).

As to `C[C@@H]1CN([C@H](C)CO)C(=O)c2cc(NC(=O)Cc3cn(C)c4ccccc34)ccc2O[C@H]1CN(C)C(=O)Nc1ccc(F)cc1`, the activity change, negative = cytotoxicity was 0.369% (inactive).

For the compound `C[C@@H]1CN([C@H](C)CO)C(=O)c2cc(NC(=O)Cc3cn(C)c4ccccc34)ccc2O[C@H]1CN(C)S(=O)(=O)c1ccc(Cl)cc1`, the activity change, negative = cytotoxicity was 1.29% (inactive).

In the case of `C[C@H](CO)N1C[C@H](C)[C@@H](CN(C)S(=O)(=O)c2ccc(F)cc2)Oc2ccc(NC(=O)Cc3cn(C)c4ccccc34)cc2C1=O`, the activity change, negative = cytotoxicity was 4.04% (inactive).

For `C[C@@H]1CN([C@@H](C)CO)C(=O)c2cc(NC(=O)Cc3cn(C)c4ccccc34)ccc2O[C@H]1CN(C)S(=O)(=O)c1ccc(F)cc1`, the activity change, negative = cytotoxicity was -10.2% (inactive).

As to `O=C(Nc1cccc(NC(=O)c2cc([N+](=O)[O-])ccc2Cl)n1)c1cc([N+](=O)[O-])ccc1Cl`, the activity change, negative = cytotoxicity is -3.61% (inactive).

As to `C[C@H]1CN([C@@H](C)CO)C(=O)c2cccc(NC(=O)Nc3ccccc3)c2O[C@@H]1CN(C)Cc1ccccc1`, the activity change, negative = cytotoxicity is 6.56% (inactive).

Consider `C[C@H]1CN([C@@H](C)CO)C(=O)c2cccc(NC(=O)Nc3ccccc3)c2O[C@@H]1CN(C)C`, for which the activity change, negative = cytotoxicity was -3.85% (inactive).

Regarding `C[C@H]1CN([C@@H](C)CO)C(=O)c2cccc(NC(=O)Nc3ccccc3)c2O[C@@H]1CN(C)Cc1ccc(C(F)(F)F)cc1`, the activity change, negative = cytotoxicity is 0.509% (inactive).

On to `C[C@@H]1CN([C@H](C)CO)C(=O)c2cc(NC(=O)Cc3cn(C)c4ccccc34)ccc2O[C@@H]1CN(C)S(=O)(=O)c1ccc(F)cc1`, for which the activity change, negative = cytotoxicity was 4.76% (inactive).

In the case of `C[C@@H]1CN([C@@H](C)CO)C(=O)c2cc(NC(=O)Cc3cn(C)c4ccccc34)ccc2O[C@@H]1CN(C)S(=O)(=O)c1ccc(F)cc1`, the activity change, negative = cytotoxicity was 6.07% (inactive).

In the case of `CCc1cc2cc3c(cc2nc1SCC(=O)OC(C)C)OCO3`, the activity change, negative = cytotoxicity was 0.059% (inactive).

Turning to `C[C@H]1CN([C@@H](C)CO)C(=O)c2cccc(NC(=O)Nc3ccccc3)c2O[C@@H]1CN(C)S(C)(=O)=O`, the activity change, negative = cytotoxicity is -2.86% (inactive).

`C[C@@H]1CN([C@H](C)CO)C(=O)c2cc(NC(=O)Cc3cn(C)c4ccccc34)ccc2O[C@H]1CN(C)S(=O)(=O)c1ccccc1`: the activity change, negative = cytotoxicity is 1.67% (inactive).

Take `O=C(Nc1ccccc1Cl)c1ccccc1NS(=O)(=O)c1ccccc1`: the activity change, negative = cytotoxicity was 0.062% (inactive).
